RPL19A-GFP yeast = RPL19A-GFP expression modulators in yeast, primary screen, cell-based, S. cerevisiae, multiplex flow cytometry, MLPCN; 0.3% of 330,000 active; AID 2025, 2009; S. cerevisiae RPL19A-GFP strain, 3 h; hits give low values; percent response vs DMSO, % at 10 µM;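 active means percent response vs DMSO below 50%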;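 further: median channel GFP fluorescence of the barcoded RPL19A-GFP strain; lower means less RPL19A-GFP as with rapamycin TOR inhibition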
AGP1 TOR yeast = modulators of AGP1-GFP expression in yeast TOR pathway, primary screen, cell-based, multiplex flow cytometry, S. cerevisiae, MLPCN library; 3 h; GFP as percent of DMSO wells; GFP response vs DMSO, % at 10 µM; 0.02% of 320,000 active;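 active means GFP response relative to DMSO above a set limit, near screen average plus 3 SD, cut at about 150% in these data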;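 further: median GFP channel fluorescence of the gated AGP1 strain per well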
MEP2 TOR yeast = modulators of MEP2-GFP levels in yeast, primary screen, S. cerevisiae, multiplex flow cytometry, MLPCN library; GFP response vs DMSO, % at 10 µM; 0.51% of 330,000 active; S. cerevisiae MEP2-GFP strain, 3 h; 100% = DMSO control level; AID 2016, 2009;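 active means GFP response versus DMSO above a set limit, roughly screen mean plus 3 SD, cut at about 180% in these data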;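 further: median GFP fluorescence of the barcode-gated MEP2-GFP cells per well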
T cell modulator = modulators of CD8 T cell-vesicle binding, primary screen, mouse 2C CD8+ T cells, flow cytometry. 2C CD8+ T cell-vesicle binding; hits give low values. response (vesicle binding), % at 7 µM. 0.068% of 330,000 active;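 active means response, share of CD8 T cells binding vesicles, and their 90th percentile fluorescence all below set limits, cut at about 80% in these data, passing the limit was not always enough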;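 further: values below 100% mean blocked vesicle binding to the CD8+ T cells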
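Read-out – percent CD8+ FL2 mean versus row control · System – murine 2C transgenic CD8+ T lymphocytes · Times – 1.5 h cell–vesicle binding at 37 °C, then 20 min icy labelling · Control set – naked vesicles low, QL9 vesicles with vehicle high · Detection – cytometric PE anti-B7-1 and Alexa647 anti-CD8 signals after 1% paraformaldehyde fixation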
LAP4-GFP MLPCN = modulators of LAP4-GFP expression in yeast, primary screen, S. cerevisiae, multiplex flow cytometry, MLPCN library | GFP response vs DMSO, % at 10 µM | 0.34% of 320,000 active | 3 h; median GFP as percent of DMSO wells | AID 2023, 2009;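 active means GFP response vs DMSO above a set limit, about the screen mean plus 3 SD, cut at about 150% in these data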
CIT2 TOR yeast = modulators of CIT2-GFP expression in yeast, primary screen, S. cerevisiae, GFP fusion, multiplex flow cytometry, MLPCN library; S. cerevisiae CIT2-GFP strain, 3 h; 100 means same as DMSO wells; GFP response vs DMSO, % at 10 µM; 0.065% of 320,000 active;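 active means GFP response relative to DMSO above a set limit, near the screen mean plus 3 SD, cut at about 150% in these data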;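 further: ratio of well median GFP fluorescence to mean of DMSO wells on the plate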
LAP4 cherry2 = LAP4-GFP expression modulators in yeast, confirmation, cell-based, second cherry pick, flow cytometry. GFP response vs DMSO, % at 10 µM. shares compounds with LAP4-GFP MLPCN. S. cerevisiae LAP4-GFP strain, 3 h. 20% of 590 active. AID 2621, 2010;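 active means GFP signal as percent of the solvent control above about 150%, meaning raised reporter expression, limit read from the data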
MEP2-GFP pick2 = modulators of MEP2-GFP levels in yeast, confirmation, S. cerevisiae, flow cytometry GFP, second cherry picks. 10% of 590 active. shares compounds with LAP4-GFP MLPCN. S. cerevisiae MEP2-GFP strain, 3 h. GFP response vs DMSO, % at 10 µM;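 active means GFP signal above 150% of the solvent control wells, that is a rise of more than half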;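 further: median channel GFP fluorescence of all gated yeast cells per well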
RPL19A-GFP pick2 = RPL19A-GFP modulators in TOR pathway yeast, confirmation, cell-based, S. cerevisiae, flow cytometry, second cherry pick; shares compounds with LAP4-GFP MLPCN; S. cerevisiae RPL19A-GFP strain, 3 h; hits give low values; 100% means same as DMSO wells; GFP response vs DMSO, % at 10 µM; 3% of 590 active; AID 2623, 2010;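 active means under 65% GFP response relative to DMSO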;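 further: median GFP channel fluorescence per well over the all cells gate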
CIT2-GFP pick2 = modulators of CIT2-GFP expression in yeast, confirmation, flow cytometry, second cherry pick, single plex | GFP response vs DMSO, % at 10 µM | 8% of 590 active | AID 2624, 2010 | S. cerevisiae CIT2-GFP strain, 3 h; DMSO control wells read 100% | shares compounds with LAP4-GFP MLPCN;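 active means GFP response vs DMSO above about 150%, limit read from the data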;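 further: median green fluorescence per well over all gated yeast cells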
AGP1 GFP CP2 = AGP1-GFP expression modulators, hit retest, confirmation, cell-based, flow cytometry, S. cerevisiae, cherry pick set 2; shares compounds with LAP4-GFP MLPCN; S. cerevisiae AGP1-GFP strain, 3 h; percent response vs DMSO, % at 10 µM; 590 tested, under 10 active; AID 2643, 2010;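 active means over 150 percent of DMSO response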;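 further: median GFP channel fluorescence over all cells without mother daughter split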
s288c autofluor = compound autofluorescence in yeast s288c, dose response, artefact control for yeast TOR pathway GFP screen, s288c strain. shares compounds with LAP4-GFP MLPCN. S. cerevisiae s288c, 520 nm autofluorescence, flow cytometry, 3 h; hits give high values; zero means same as solvent-only cells. fluorescence change (kMESF span) at 33 µM. 610 tested, under 10 active;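 active means fluorescence span over the dose series, or activity score, above about 33, limit read from the data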
A number is an active result; [ ] = dose if it differs, or a comment. Compounds with a hit are over-represented: about 0.96% of the library has one in this group of screens.

O=C(O)c1cccc(CN2C(=O)S/C(=C/c3cccc([N+](=O)[O-])c3)C2=O)c1 was read as RPL19A-GFP yeast inactive, AGP1 TOR yeast inactive, MEP2 TOR yeast inactive, T cell modulator inactive, LAP4-GFP MLPCN inactive, CIT2 TOR yeast inactive, LAP4 cherry2 inactive, MEP2-GFP pick2 inactive, RPL19A-GFP pick2 inactive, CIT2-GFP pick2 inactive and AGP1 GFP CP2 inactive.
CCN(CC)C(=S)SSC(=S)N(CC)CC was read as RPL19A-GFP yeast inactive, AGP1 TOR yeast inactive, MEP2 TOR yeast inactive, T cell modulator inactive, LAP4-GFP MLPCN 187, CIT2 TOR yeast inactive, LAP4 cherry2 181, MEP2-GFP pick2 inactive, RPL19A-GFP pick2 inactive, CIT2-GFP pick2 inactive, AGP1 GFP CP2 inactive and s288c autofluor inactive.
Screening COC(=O)C1CCCN1C(=O)c1cccs1 (configuration not stated) returned RPL19A-GFP yeast inactive, AGP1 TOR yeast inactive, MEP2 TOR yeast inactive, T cell modulator inactive, LAP4-GFP MLPCN inactive and CIT2 TOR yeast inactive.
`COCCNC(=O)C(c1ccc(C)cc1)N(Cc1ccco1)C(=O)CCC(=O)Nc1ccccn1` (configuration not stated) gave RPL19A-GFP yeast inactive, AGP1 TOR yeast inactive, MEP2 TOR yeast 210[may fluoresce violet], T cell modulator inactive, LAP4-GFP MLPCN inactive and CIT2 TOR yeast inconclusive.
Screening O=C(/C(=N\O)n1cncn1)c1ccc(Cl)cc1Cl returned RPL19A-GFP yeast inactive, AGP1 TOR yeast inactive, MEP2 TOR yeast inactive, T cell modulator inactive, LAP4-GFP MLPCN inactive and CIT2 TOR yeast inactive.
COc1ccc(N2CCN(C(=O)c3ccc(NC(=O)C4=CSCCO4)cc3)CC2)cc1 was read as RPL19A-GFP yeast inactive, AGP1 TOR yeast inactive, MEP2 TOR yeast inactive, T cell modulator inactive, LAP4-GFP MLPCN inactive and CIT2 TOR yeast inactive.
Cc1ccccc1N=Nc1ccc(O)c2ncccc12 was read as RPL19A-GFP yeast inactive, AGP1 TOR yeast inactive, MEP2 TOR yeast inactive, T cell modulator inactive, LAP4-GFP MLPCN 178, CIT2 TOR yeast inactive, LAP4 cherry2 216, MEP2-GFP pick2 inactive, RPL19A-GFP pick2 inactive, CIT2-GFP pick2 156, AGP1 GFP CP2 inactive and s288c autofluor inactive.
Screening COc1ccc(NC(=O)Cc2ccccc2)cn1 returned RPL19A-GFP yeast inactive, AGP1 TOR yeast inactive, MEP2 TOR yeast inactive, T cell modulator inactive, LAP4-GFP MLPCN inactive and CIT2 TOR yeast inactive.

Assay outcomes (PubChem BioAssay)
